From ChEMBL document CHEMBL5346886 (Eur J Med Chem, 2023)
Values after ≈ are worked out from the molar mass of the structure shown. Active and inactive are the calls of the source. No cut-off for these calls is given here.

Columns and labels:
Murine hepatitis virus [1] = assay: Antiviral activity against Murine hepatitis virus-A59 infected in mouse L929 cells assessed as reduction in viral copy pre-infected with cell for 1 hrs followed by compound addition and measured after 48 hrs by RT-qPCR analysis; assay type: functional, organism-based; settings: Murine coronavirus
Procedure, shortened: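 L929 cells in DMEM with 10% FBS were washed serum-free at 80% confluence and infected with MHV-A59 at MOI 0.01 for 1 h at 37 °C. Compounds were added at 0.1–100 μmol/L, with DMSO as blank control. After 48 h at 37 °C, the viral M gene in supernatant was measured by qRT-PCR. Percent inhibition was derived from copy number and EC50 from curve fitting.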

[2] = Stability in human plasma assessed as half-life; assay type: ADME, cell-free
[3] = Solubility of the compound; assay type: physicochemical
Murine hepatitis virus [4] = assay: Potency index, ratio of GS-441524 EC50 to test compound EC50 for antiviral activity against Murine hepatitis virus-A59 infected in mouse L929 cells assessed as reduction in viral copy pre-infected with cell for 1 hrs followed by compound addition and measured after 48 hrs by RT-qPCR analysis; assay type: functional
Murine hepatitis virus [5] = assay: Antiviral activity against murine hepatitis virus-A59 infected in BALB/c mouse assessed as reduction in IFN-beta production in liver at 70 mg/kg, po administered once daily one hour post infection and measured after 3 days by ELISA analysis; assay type: functional, organism-based; settings: time 3.0 day
Procedure, shortened: (§1)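 MHV-A59 was inoculated intranasally into male BALB/c mice (30 μL, TCID50 = 10−7.125/100 μL), with oral dosing once daily from 1 hpi for four days. At 3 dpi, 0.1 g lung or liver from 4 mice per group was homogenized in 0.9 mL water at 4 °C and centrifuged. Supernatant IFN-β was read by ELISA; TNF-α, IFN-γ, IL-1β, IL-6 and CXCL10 by multi-analyte kit, with OD 450 nm against standards.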

[6] = AUC (0 to infinity) in Sprague-Dawley rat at 5 mg/kg, iv administered as single dose and measured at 0.083 to 24 hrs by LC-MS/MS analysis; assay type: ADME, organism-based; parameters: time upper 24 hrs, dose 5 mg/kg, time lower 0.083 hrs, route iv; settings: in vivo
[7] = Cmax in Sprague-Dawley rat at 5 mg/kg, iv administered as single dose and measured at 0.083 to 24 hrs by LC-MS/MS analysis; assay type: ADME, organism-based; parameters: dose 5 mg/kg, time 0.083-24 hrs, route iv; settings: in vivo
Murine hepatitis virus [8] = assay: Antiviral activity against murine hepatitis virus-A59 infected in BALB/c mouse assessed as reduction in IL-1beta production in liver at 70 mg/kg, po administered once daily one hour post infection and measured after 3 days by ELISA analysis; assay type: functional, organism-based; settings: time 3.0 day; procedure, shortened: as §1
Murine hepatitis virus [9] = assay: Antiviral activity against murine hepatitis virus-A59 infected in BALB/c mouse assessed as inhibition of viral replication in lungs at 70 mg/kg, po administered once daily one hour post infection and measured after 3 days by qRT-PCR analysis; assay type: functional, organism-based; settings: time 3.0 day
Procedure, shortened: (§2)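 SPF male BALB/c mice aged 3–4 weeks were put under isoflurane and inoculated intranasally with 30 μL MHV-A59 (TCID50 = 10−7.125/100 μL) in PBS. Oral dosing once daily in 15% Cremophor EL/82.5% PBS/2.5% DMSO started at 1 hpi and ran for four days; groups had 12 mice. At 3 dpi, 4 mice per group were killed and lung and liver M-gene copies measured by qRT-PCR.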

[10] = Cmax in Sprague-Dawley rat at 25 mg/kg, po administered as single dose and measured at 0.25 to 24 hrs by LC-MS/MS analysis; assay type: ADME, organism-based; parameters: dose 25 mg/kg, time 0.25-24 hrs, route po; settings: in vivo
[11] = Oral bioavailability in Sprague-Dawley rat at 25 mg/kg administered as single dose and measured at 0.25 to 24 hrs by LC-MS/MS analysis; assay type: ADME, organism-based; settings: in vivo, time 0.25-24 hrs
[12] = Tmax in Sprague-Dawley rat at 25 mg/kg, po administered as single dose and measured at 0.25 to 24 hrs by LC-MS/MS analysis; assay type: ADME, organism-based; settings: in vivo, time 0.25-24 hrs
Murine hepatitis virus [13] = assay: Antiviral activity against murine hepatitis virus-A59 infected in BALB/c mouse assessed as reduction in TNF-alpha production in liver at 70 mg/kg, po administered once daily one hour post infection and measured after 3 days by ELISA analysis; assay type: functional, organism-based; settings: time 3.0 day; procedure, shortened: as §1
[14] = AUC (0 to infinity) in Sprague-Dawley rat at 25 mg/kg, po administered as single dose and measured at 0.25 to 24 hrs by LC-MS/MS analysis; assay type: ADME, organism-based; parameters: time upper 24 hrs, time lower 0.25 hrs, dose 25 mg/kg, route po; settings: in vivo
Murine hepatitis virus [15] = assay: Antiviral activity against Murine hepatitis virus-A59 infected in mouse L929 cells assessed as reduction in viral copy pre-infected with cell for 1 hrs followed by compound addition and measured after 48 hrs in the presence of remdesivir by RT-qPCR analysis; assay type: functional, organism-based
Procedure, shortened: (§3)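 L929 cells in DMEM with 10% FBS were seeded for 24 h to 80% confluence and washed thrice with serum-free medium. Cells were infected with MHV-A59 at MOI 0.01 for 1 h at 37 °C, then compound was added, with DMSO as the blank control. After 48 h at 37 °C, cells and supernatants were taken for qRT-PCR of viral copies. Inhibition was calculated from copy number and fitted for EC50.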

Murine hepatitis virus [16] = assay: Antiviral activity against Murine hepatitis virus-A59 infected in mouse L929 cells assessed as reduction in viral copy upto 200 uM pre-infected with cell for 1 hrs followed by compound addition and measured after 48 hrs by RT-qPCR analysis; assay type: functional, organism-based; procedure, shortened: as §3
Murine hepatitis virus [17] = assay: Antiviral activity against murine hepatitis virus-A59 infected in BALB/c mouse assessed as inhibition of viral replication in liver at 70 mg/kg, po administered once daily one hour post infection and measured after 3 days by qRT-PCR analysis; assay type: functional, organism-based; settings: time 3.0 day; procedure, shortened: as §2
Murine hepatitis virus [18] = assay: Antiviral activity against murine hepatitis virus-A59 infected in BALB/c mouse assessed as reduction in CXCL10 production in liver at 70 mg/kg, po administered once daily one hour post infection and measured after 3 days by ELISA analysis; assay type: functional, organism-based; settings: time 3.0 day; procedure, shortened: as §1
Murine hepatitis virus [19] = assay: Antiviral activity against murine hepatitis virus-A59 infected in BALB/c mouse assessed as reduction in IL6 production in liver at 70 mg/kg, po administered once daily one hour post infection and measured after 3 days by ELISA analysis; assay type: functional, organism-based; settings: time 3.0 day; procedure, shortened: as §1
[20] = Tmax in Sprague-Dawley rat at 5 mg/kg, iv administered as single dose and measured at 0.083 to 24 hrs by LC-MS/MS analysis; assay type: ADME, organism-based; settings: in vivo, time 0.083-24 hrs
Murine hepatitis virus [21] = assay: Antiviral activity against murine hepatitis virus-A59 infected in BALB/c mouse assessed as reduction in IFN-gamma production in liver at 70 mg/kg, po administered once daily one hour post infection and measured after 3 days by ELISA analysis; assay type: functional, organism-based; settings: time 3.0 day; procedure, shortened: as §1
Murine hepatitis virus [22] = assay: Antiviral activity against murine hepatitis virus-A59 infected in BALB/c mouse assessed as reduction in mortality at 100 mg/kg, po administered once daily one hour post infection and measured after 23 days; assay type: functional, organism-based; settings: time 23.0 day
Procedure, shortened: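 After intranasal MHV-A59 inoculation (30 μL, TCID50 = 10−7.125/100 μL), 3–4-week-old male BALB/c mice received oral drug or vehicle once daily from 1 hpi for four days, 12 per group. The remaining mice were monitored daily for body weight, clinical signs and death until 23 dpi; survival curves were plotted.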

Murine hepatitis virus [23] = assay: Antiviral activity against murine hepatitis virus-A59 infected in BALB/c mouse assessed as inhibition of viral titer in liver at 100 mg/kg, po administered once daily one hour post infection and measured after 3 days by qRT-PCR analysis; assay type: functional, organism-based; settings: time 3.0 day; procedure, shortened: as §2
Murine hepatitis virus [24] = assay: Antiviral activity against murine hepatitis virus-A59 infected in BALB/c mouse assessed as alleviation of thickened alveolar septa in lungs at 100 mg/kg, po administered once daily one hour post infection and measured after 3 days by H&E staining based analysis; assay type: functional, organism-based; settings: time 3.0 day
Procedure, shortened: (§4)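 In male BALB/c mice (3–4 weeks), MHV-A59 was given intranasally (30 μL, TCID50 = 10−7.125/100 μL). Oral dosing once daily in a Cremophor EL/PBS/DMSO vehicle began at 1 hpi and lasted four days. At 3 dpi, lungs and livers from 4 mice per group were fixed in zinc formalin and paraffin-embedded. Sections of about 4 μm were stained with H&E and examined at 200× and 400×.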

[25] = MRT (0 to infinity) in Sprague-Dawley rat at 25 mg/kg, po administered as single dose and measured at 0.25 to 24 hrs by LC-MS/MS analysis; assay type: ADME, organism-based; settings: in vivo, time 0.25-24 hrs
[26] = MRT (0 to infinity) in Sprague-Dawley rat at 5 mg/kg, iv administered as single dose and measured at 0.083 to 24 hrs by LC-MS/MS analysis; assay type: ADME, organism-based; settings: in vivo, time 0.083-24 hrs
Murine hepatitis virus [27] = assay: Antiviral activity against murine hepatitis virus-A59 infected in BALB/c mouse assessed as alleviation of lymphocytes infiltration in lungs at 100 mg/kg, po administered once daily one hour post infection and measured after 3 days by H&E staining based analysis; assay type: functional, organism-based; settings: time 3.0 day; procedure, shortened: as §4
Murine hepatitis virus [28] = assay: Antiviral activity against murine hepatitis virus-A59 infected in BALB/c mouse assessed as inhibition of viral replication in lungs at 100 mg/kg, po administered once daily one hour post infection and measured after 3 days by qRT-PCR analysis; assay type: functional, organism-based; settings: time 3.0 day; procedure, shortened: as §2
Murine hepatitis virus [29] = assay: Antiviral activity against murine hepatitis virus-A59 infected in BALB/c mouse assessed as inhibition of viral replication in liver at 100 mg/kg, po administered once daily one hour post infection and measured after 3 days by qRT-PCR analysis; assay type: functional, organism-based; settings: time 3.0 day; procedure, shortened: as §2
Murine hepatitis virus [30] = assay: Antiviral activity against murine hepatitis virus-A59 infected in BALB/c mouse assessed as alleviation of necrotic debris in lungs at 100 mg/kg, po administered once daily one hour post infection and measured after 3 days by H&E staining based analysis; assay type: functional, organism-based; settings: time 3.0 day; procedure, shortened: as §4
Murine hepatitis virus [31] = assay: Antiviral activity against murine hepatitis virus-A59 infected in BALB/c mouse assessed as alleviation of interstitial pneumonia in lungs at 100 mg/kg, po administered once daily one hour post infection and measured after 3 days by H&E staining based analysis; assay type: functional, organism-based; settings: time 3.0 day; procedure, shortened: as §4

SMILES: CC(C(=O)OC[C@H]1O[C@@](C#N)(c2ccc3c(N)ncnn23)[C@H](O)[C@@H]1O)c1cccc(C(=O)c2ccccc2)c1 (stereo not given in full)
- EC50 (Murine hepatitis virus [1]): 4.17 µM
- t1/2 [2]: 3.3197 h
- solubility [3]: 1070 µM (≈ 566 µg/mL)

SMILES: CC(C(=O)OC[C@H]1O[C@@](C#N)(c2ccc3c(N)ncnn23)[C@H](O)[C@@H]1O)c1cccc(Oc2ccccc2)c1 (stereo not given in full)
- EC50 (Murine hepatitis virus [1]): 1.27 µM
- t1/2 [2]: 2.8218 h
- solubility [3]: 29 µM (≈ 15 µg/mL)
- Ratio EC50 (Murine hepatitis virus [4]): 8

SMILES: COc1ccc2cc([C@H](C)C(=O)OC[C@H]3O[C@@](C#N)(c4ccc5c(N)ncnn45)[C@H](O)[C@@H]3O)ccc2c1
- EC50 (Murine hepatitis virus [1]): 8.65 µM
- t1/2 [2]: 3.0328 h
- solubility [3]: 155 µM (≈ 78 µg/mL)

SMILES: COc1ccc2c(c1)c(CC(=O)OC[C@H]1O[C@@](C#N)(c3ccc4c(N)ncnn34)[C@H](O)[C@@H]1O)c(C)n2C(=O)c1ccc(Cl)cc1
- EC50 (Murine hepatitis virus [1]): 10.1 µM
- t1/2 [2]: 2.8345 h
- solubility [3]: 0.1 µM (≈ 0.0631 µg/mL)

SMILES: N#C[C@@]1(c2ccc3c(N)ncnn23)O[C@H](COC(=O)Cc2ccccc2Nc2c(Cl)cccc2Cl)[C@@H](O)[C@H]1O
- EC50 (Murine hepatitis virus [1]): 6.4 µM
- t1/2 [2]: 3.186 h
- solubility [3]: 3.7 µM (≈ 2.11 µg/mL)

SMILES: CCC(CC)COC(=O)[C@H](C)N[P@](=O)(OC[C@H]1O[C@@](C#N)(c2ccc3c(N)ncnn23)[C@H](O)[C@@H]1O)Oc1ccccc1
- EC50 (Murine hepatitis virus [1]): 1.82 µM

SMILES: CC(C)Cc1ccc(C(C)C(=O)O)cc1 (stereo not given) [IBUPROFEN]
- Activity (Murine hepatitis virus [5]): inactive
- AUC [6]: 67.1 uM.hr/L
- Cmax [7]: 41.8 µM
- Activity (Murine hepatitis virus [8]): inactive
- Activity (Murine hepatitis virus [9]): inactive
- Cmax [10]: 80.2 µM
- F [11]: 78.42%
- Tmax [12]: 0.67 h
- Activity (Murine hepatitis virus [13]): inactive
- AUC [14]: 263 uM.hr/L
- Activity (Murine hepatitis virus [15]): inactive
- Activity (Murine hepatitis virus [16]): inactive
- Activity (Murine hepatitis virus [17]): inactive
- Activity (Murine hepatitis virus [18]): inactive
- Activity (Murine hepatitis virus [19]): inactive
- Tmax [20]: 1.8 min
- Activity (Murine hepatitis virus [21]): inactive

SMILES: N#C[C@@]1(c2ccc3c(N)ncnn23)O[C@H](CO)C(O)C1O (single isomer, unassigned) [GS-441524]
- AUC [6]: 7.51 uM.hr/L
- Activity (Murine hepatitis virus [22]): Active
- Cmax [7]: 5.67 µM
- EC50 (Murine hepatitis virus [1]): 10 µM
- Activity (Murine hepatitis virus [23]): Active
- Cmax [10]: 7.75 µM
- F [11]: 60.31%
- Activity (Murine hepatitis virus [24]): inactive
- AUC [14]: 22.6 uM.hr/L
- MRT [25]: 3.16 h
- MRT [26]: 1.28 h
- Activity (Murine hepatitis virus [27]): inactive
- Activity (Murine hepatitis virus [28]): Active
- Activity (Murine hepatitis virus [29]): Active
- Activity (Murine hepatitis virus [30]): inactive
- Activity (Murine hepatitis virus [31]): inactive
